Measured values: ChEMBL document CHEMBL1921722, “In vitro and in vivo evaluation of select kahalalide F analogs with antitumor and antifungal activities” (Bioorg Med Chem, 2011)
Active and inactive are the calls of the source. The rule behind the calls is not given here.

Legend:
NCI/ADR-RES [1] = test: Cytotoxicity against human NCI/ADR-RES cells by sulforhodamine B assay; type: functional
Method in brief: (§1)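 NCI Developmental Therapeutics Program 60-cell-line human tumor panel screen, run at NCI. A single-concentration pre-screen was followed by a five-concentration dose-response in 10-fold steps. GI50 is the concentration that reduces growth of treated cells to half that of untreated control cells. TGI is the concentration that completely halts growth.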

T47D = test: Cytotoxicity against human T47D cells by sulforhodamine B assay; type: functional; method in brief: as §1
BT-549 [2] = test: Cytotoxicity against human BT549 cells by sulforhodamine B assay; type: functional
Method in brief: (§2)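 Run at NCI in the DTP 60-cell-line human tumor panel by standard procedure. Compounds were first screened at a single concentration, then tested at five tenfold-spaced concentrations. GI50 is the concentration reducing treated-cell growth to half that of untreated controls; TGI is the concentration completely halting growth.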

Escherichia coli = test: Antimicrobial activity against Escherichia coli ATCC 35218 by CLSI method; type: functional, organism-based
HOP-92 = test: Cytotoxicity against human HOP92 cells assessed as cell growth at 80 uM by sulforhodamine B assay relative to control; type: functional; conditions: read-out: Activity
[3] = Acute toxicity in ip dosed athymic nude mouse assessed as mortality after 24 days; type: organism-based; conditions: in vivo
Method in brief: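 Female athymic nude mice, non-tumored; single IP injection, one mouse per dose level, 400, 200 and 100 mg/kg first, then 50, 25 and 12.5 mg/kg. Dose volume 0.1 ml/10 g body weight. Body weight and survival monitored; animals sacrificed on >20% weight loss or other significant toxicity.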

IGROV-1 = test: Cytotoxicity against human IGROV1 cells assessed as cell growth at 80 uM by sulforhodamine B assay relative to control; type: functional; conditions: read-out: Activity
HCT-116 = test: Cytotoxicity against human HCT116 cells assessed as cell growth at 8 uM by sulforhodamine B assay relative to control; type: functional; conditions: read-out: Activity
SW-620 [4] = test: Cytotoxicity against human SW620 cells assessed as cell growth at 800 nM by sulforhodamine B assay relative to control; type: functional; conditions: read-out: Activity
TK-10 [5] = test: Cytotoxicity against human TK10 cells assessed as cell growth at 8 uM by sulforhodamine B assay relative to control; type: functional; conditions: read-out: Activity
HCC 2998 = test: Cytotoxicity against human HCC2998 cells assessed as cell growth at 8 uM by sulforhodamine B assay relative to control; type: functional; conditions: read-out: Activity
NCI-H460 = test: Cytotoxicity against human NCI-H460 cells assessed as cell growth at 80 uM by sulforhodamine B assay relative to control; type: functional; conditions: read-out: Activity
COLO 205 [6] = test: Cytotoxicity against human COLO205 cells assessed as cell growth at 8 nM by sulforhodamine B assay relative to control; type: functional; conditions: read-out: Activity; method in brief: as §2
KM12 [7] = test: Cytotoxicity against human KM12 cells assessed as cell growth at 80 nM by sulforhodamine B assay relative to control; type: functional; conditions: read-out: Activity
HCT-15 = test: Cytotoxicity against human HCT15 cells assessed as cell growth at 8 uM by sulforhodamine B assay relative to control; type: functional; conditions: read-out: Activity
TK-10 [8] = test: Cytotoxicity against human TK10 cells by sulforhodamine B assay; type: functional; method in brief: as §1
LOX IMVI = test: Cytotoxicity against human LOXIMVI cells assessed as cell growth at 8 uM by sulforhodamine B assay relative to control; type: functional; conditions: read-out: Activity
M14 = test: Cytotoxicity against human M14 cells assessed as cell growth at 80 nM by sulforhodamine B assay relative to control; type: functional; conditions: read-out: Activity
KM12 [9] = test: Cytotoxicity against human KM12 cells assessed as cell growth at 800 nM by sulforhodamine B assay relative to control; type: functional; conditions: read-out: Activity
SNB-75 = test: Cytotoxicity against human SNB75 cells assessed as cell growth at 800 nM by sulforhodamine B assay relative to control; type: functional; conditions: read-out: Activity
HOP-62 = test: Cytotoxicity against human HOP62 cells assessed as cell growth at 800 nM by sulforhodamine B assay relative to control; type: functional; conditions: read-out: Activity
COLO 205 [10] = test: Cytotoxicity against human COLO205 cells assessed as cell growth at 8 uM by sulforhodamine B assay relative to control; type: functional; conditions: read-out: Activity; method in brief: as §2
PC-3 = test: Cytotoxicity against human PC3 cells assessed as cell growth at 8 uM by sulforhodamine B assay relative to control; type: functional; conditions: read-out: Activity
SN12C = test: Cytotoxicity against human SN12C cells by sulforhodamine B assay; type: functional; method in brief: as §1
UACC-62 = test: Cytotoxicity against human UACC62 cells assessed as cell growth at 80 nM by sulforhodamine B assay relative to control; type: functional; conditions: read-out: Activity
BT-549 [11] = test: Cytotoxicity against human BT549 cells assessed as cell growth at 80 uM by sulforhodamine B assay relative to control; type: functional; conditions: read-out: Activity; method in brief: as §2
Staphylococcus aureus = test: Antimicrobial activity against methicillin-resistant Staphylococcus aureus ATCC 43300 by CLSI method; type: functional, organism-based
BT-549 [12] = test: Cytotoxicity against human BT549 cells assessed as cell growth at 800 nM by sulforhodamine B assay relative to control; type: functional; conditions: read-out: Activity; method in brief: as §2
NCI/ADR-RES [13] = test: Cytotoxicity against human NCI/ADR-RES cells assessed as cell growth at 80 nM by sulforhodamine B assay relative to control; type: functional; conditions: read-out: Activity
NCI-H322M = test: Cytotoxicity against human NCI-H322M cells by sulforhodamine B assay; type: functional; method in brief: as §1
RXF 393 = test: Cytotoxicity against human RXF393 cells by sulforhodamine B assay; type: functional; method in brief: as §1
ACHN = test: Cytotoxicity against human ACHN cells assessed as cell growth at 80 uM by sulforhodamine B assay relative to control; type: functional; conditions: read-out: Activity; method in brief: as §2
SW-620 [14] = test: Cytotoxicity against human SW620 cells assessed as cell growth at 80 uM by sulforhodamine B assay relative to control; type: functional; conditions: read-out: Activity
MDA-MB-231 = test: Cytotoxicity against human MDA-MB-231 cells by sulforhodamine B assay; type: functional; method in brief: as §1
A549 = test: Cytotoxicity against human A549 cells assessed as cell growth at 800 nM by sulforhodamine B assay relative to control; type: functional; conditions: read-out: Activity; method in brief: as §2
U-251 = test: Cytotoxicity against human U251 cells assessed as cell growth at 800 nM by sulforhodamine B assay relative to control; type: functional; conditions: read-out: Activity
SK-MEL-5 = test: Cytotoxicity against human SK-MEL-5 cells by sulforhodamine B assay; type: functional; method in brief: as §1
SNB-19 = test: Cytotoxicity against human SNB19 cells assessed as cell growth at 800 nM by sulforhodamine B assay relative to control; type: functional; conditions: read-out: Activity
OVCAR-4 = test: Cytotoxicity against human OVCAR4 cells assessed as cell growth at 800 nM by sulforhodamine B assay relative to control; type: functional; conditions: read-out: Activity
MCF7 = test: Cytotoxicity against human MCF7 cells assessed as cell growth at 8 nM by sulforhodamine B assay relative to control; type: functional; conditions: read-out: Activity

**Q.** With `C/C=C1\NC(=O)[C@H](Cc2ccccc2)NC(=O)[C@@H](C(C)C)NC(=O)[C@@H]([C@@H](C)CC)NC(=O)[C@H](NC(=O)[C@H](NC(=O)[C@H](CCCNCc2ccc(F)c(C)c2)NC(=O)[C@H]2CCCN2C(=O)[C@H](NC(=O)[C@@H](NC(=O)[C@@H](NC(=O)[C@H](NC(=O)CCCC(C)C)C(C)C)[C@@H](C)O)C(C)C)C(C)C)[C@@H](C)CC)[C@@H](C)OC(=O)[C@H](C(C)C)NC1=O` as the compound, how does the GI50 (NCI/ADR-RES [1]) read?
**A.** 1.32 µM

**Q.** What about the LC50 (NCI/ADR-RES [1]) of the same compound?
**A.** 5.25 µM

**Q.** And the TGI (NCI/ADR-RES [1]; read-out: pTGI (converted))?
**A.** 2.63 µM

**Q.** And the GI50 (T47D; read-out: GI50)?
**A.** 0.144 µM

**Q.** What about the TGI (T47D; read-out: TGI) of the same compound?
**A.** 0.327 µM

**Q.** And the GI50 (T47D; read-out: pGI50 (converted))?
**A.** 0.145 µM

**Q.** And the TGI (T47D; read-out: pTGI (converted))?
**A.** 0.331 µM

**Q.** And the GI50 (BT-549 [2])?
**A.** 1.23 µM

**Q.** And the LC50 (BT-549 [2])?
**A.** 4.57 µM

**Q.** What about the TGI (BT-549 [2]; read-out: pTGI (converted)) of the same compound?
**A.** 2.34 µM

**Q.** And the Activity (Escherichia coli)?
**A.** inactive

**Q.** And the growth at 80 µM (HOP-92)?
**A.** -91%

**Q.** And the MTD at 576 h [3]?
**A.** 12.5 mg/kg

**Q.** And the growth at 80 µM (IGROV-1)?
**A.** -26%

**Q.** What about the growth at 8 µM (HCT-116) of the same compound?
**A.** -100%

**Q.** What about the growth at 0.8 µM (SW-620 [4]) of the same compound?
**A.** 40%

**Q.** And the growth at 8 µM (TK-10 [5])?
**A.** -71%

**Q.** And the growth at 8 µM (HCC 2998)?
**A.** -87%

**Q.** And the growth at 80 µM (NCI-H460)?
**A.** 2%

**Q.** And the growth at 0.008 µM (COLO 205 [6])?
**A.** 99%

**Q.** And the growth at 0.08 µM (KM12 [7])?
**A.** 98%

**Q.** And the growth at 8 µM (HCT-15)?
**A.** -92%

**Q.** And the GI50 (TK-10 [8])?
**A.** 1.48 µM

**Q.** What about the TGI (TK-10 [8]; read-out: pTGI (converted)) of the same compound?
**A.** 2.88 µM

**Q.** What about the growth at 8 µM (LOX IMVI) of the same compound?
**A.** -85%

**Q.** What about the growth at 0.08 µM (M14) of the same compound?
**A.** 99%

**Q.** And the growth at 0.8 µM (KM12 [9])?
**A.** -55%

**Q.** What about the growth at 0.8 µM (SNB-75) of the same compound?
**A.** 21%

**Q.** What about the growth at 0.8 µM (HOP-62) of the same compound?
**A.** 87%

**Q.** What about the growth at 8 µM (COLO 205 [10]) of the same compound?
**A.** -76%

**Q.** What about the growth at 8 µM (PC-3) of the same compound?
**A.** -95%

**Q.** What about the GI50 (SN12C) of the same compound?
**A.** 1.26 µM

**Q.** And the LC50 (SN12C)?
**A.** 4.9 µM

**Q.** What about the TGI (SN12C; read-out: pTGI (converted)) of the same compound?
**A.** 2.45 µM

**Q.** What about the growth at 0.08 µM (UACC-62) of the same compound?
**A.** 104%

**Q.** And the growth at 80 µM (BT-549 [11])?
**A.** -58%

**Q.** And the Activity (Staphylococcus aureus)?
**A.** inactive

**Q.** What about the growth at 0.8 µM (BT-549 [12]) of the same compound?
**A.** 87%

**Q.** What about the growth at 0.08 µM (NCI/ADR-RES [13]) of the same compound?
**A.** 88%

**Q.** And the LC50 (NCI-H322M)?
**A.** 0.457 µM

**Q.** And the GI50 (NCI-H322M; read-out: GI50)?
**A.** 0.131 µM

**Q.** And the TGI (NCI-H322M; read-out: TGI)?
**A.** 0.244 µM

**Q.** What about the GI50 (NCI-H322M; read-out: pGI50 (converted)) of the same compound?
**A.** 0.132 µM

**Q.** What about the TGI (NCI-H322M; read-out: pTGI (converted)) of the same compound?
**A.** 0.245 µM

**Q.** And the GI50 (RXF 393)?
**A.** 1.35 µM

**Q.** And the LC50 (RXF 393)?
**A.** 6.31 µM

**Q.** What about the TGI (RXF 393; read-out: pTGI (converted)) of the same compound?
**A.** 2.95 µM

**Q.** What about the growth at 80 µM (ACHN) of the same compound?
**A.** -100%

**Q.** And the growth at 80 µM (SW-620 [14])?
**A.** -80%

**Q.** What about the GI50 (MDA-MB-231) of the same compound?
**A.** 1.45 µM

**Q.** And the LC50 (MDA-MB-231)?
**A.** 6.92 µM

**Q.** What about the TGI (MDA-MB-231; read-out: pTGI (converted)) of the same compound?
**A.** 3.16 µM

**Q.** And the growth at 0.8 µM (A549)?
**A.** -40%

**Q.** And the growth at 0.8 µM (U-251)?
**A.** 27%

**Q.** And the GI50 (SK-MEL-5)?
**A.** 1.15 µM

**Q.** And the LC50 (SK-MEL-5)?
**A.** 3.98 µM

**Q.** And the TGI (SK-MEL-5; read-out: pTGI (converted))?
**A.** 2.14 µM

**Q.** What about the growth at 0.8 µM (SNB-19) of the same compound?
**A.** 90%

**Q.** What about the growth at 0.8 µM (OVCAR-4) of the same compound?
**A.** 7%

**Q.** And the growth at 0.008 µM (MCF7)?
**A.** 95%
